Data taken from ChEMBL document CHEMBL4028913, “Discovery of Novel Potent VEGFR-2 Inhibitors Exerting Significant Antiproliferative Activity against Cancer Cell Lines” (J Med Chem, 2018).
pIC50: −log10 of the molar value. The source made the active and inactive calls. The calls are words filed in the database; no cut-off is given here.

Legend:
HUVEC [1] = assay: Growth inhibition of HUVEC at 10 uM after 72 hrs by CellTiter-Glo assay relative to control; assay type: functional; conditions: Homo sapiens, read-out: GI
Outline: (§1)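 Cells in exponential phase seeded at 2000–4000 cells/well, then exposed 72 h at 37 °C, 5% CO2 with 0.1% final DMSO. Single-point screen at 10 μM final. […] Read-out was CellTiter-Glo luminescence.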

MDA-MB-435 [2] = assay: Growth inhibition of human MDA-MB-435 cells at 10 uM after 72 hrs by CellTiter-Glo assay relative to control; assay type: functional; conditions: MDA-MB-435, 72 h, read-out: GI; outline: as §1
HUVEC [3] = assay: Growth inhibition of HUVEC after 72 hrs by CellTiter-Glo assay; assay type: functional, cell-based; conditions: Homo sapiens; outline: as §1
A-431 = assay: Growth inhibition of human A431 cells at 10 uM after 72 hrs by CellTiter-Glo assay relative to control; assay type: functional; conditions: A-431, 72 h, read-out: GI
Outline: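 A431 cells seeded at 2000–4000 cells/well and treated with 10 μM final compound, 0.1% DMSO, for 72 h at 37 °C, 5% CO2. Viability read by CellTiter-Glo. Inhibition ratio = 1 − Vsample/Vvehicle control; triplicate.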

MDA-MB-435 [4] = assay: Growth inhibition of human MDA-MB-435 cells after 72 hrs by CellTiter-Glo assay; assay type: functional, cell-based; conditions: MDA-MB-435, 72 h; outline: as §1
Homo sapiens [5] = species on record: Homo sapiens; assay: Inhibition of human DDR at 0.5 uM relative to control
[6] = target: Ephrin type-A receptor 2 (Homo sapiens) (UniProt P29317); assay: Inhibition of human EPHA2 at 0.5 uM relative to control
[7] = target: Ephrin type-A receptor 3 (Homo sapiens) (UniProt P29320); assay: Inhibition of human EPHA3 at 0.5 uM relative to control
[8] = target: Ephrin type-A receptor 4 (Homo sapiens) (UniProt P54764); assay: Inhibition of human EPHA4 at 0.5 uM relative to control
Chain of Ephrin type-A receptor 4 (Homo sapiens) (P54764 whole entry): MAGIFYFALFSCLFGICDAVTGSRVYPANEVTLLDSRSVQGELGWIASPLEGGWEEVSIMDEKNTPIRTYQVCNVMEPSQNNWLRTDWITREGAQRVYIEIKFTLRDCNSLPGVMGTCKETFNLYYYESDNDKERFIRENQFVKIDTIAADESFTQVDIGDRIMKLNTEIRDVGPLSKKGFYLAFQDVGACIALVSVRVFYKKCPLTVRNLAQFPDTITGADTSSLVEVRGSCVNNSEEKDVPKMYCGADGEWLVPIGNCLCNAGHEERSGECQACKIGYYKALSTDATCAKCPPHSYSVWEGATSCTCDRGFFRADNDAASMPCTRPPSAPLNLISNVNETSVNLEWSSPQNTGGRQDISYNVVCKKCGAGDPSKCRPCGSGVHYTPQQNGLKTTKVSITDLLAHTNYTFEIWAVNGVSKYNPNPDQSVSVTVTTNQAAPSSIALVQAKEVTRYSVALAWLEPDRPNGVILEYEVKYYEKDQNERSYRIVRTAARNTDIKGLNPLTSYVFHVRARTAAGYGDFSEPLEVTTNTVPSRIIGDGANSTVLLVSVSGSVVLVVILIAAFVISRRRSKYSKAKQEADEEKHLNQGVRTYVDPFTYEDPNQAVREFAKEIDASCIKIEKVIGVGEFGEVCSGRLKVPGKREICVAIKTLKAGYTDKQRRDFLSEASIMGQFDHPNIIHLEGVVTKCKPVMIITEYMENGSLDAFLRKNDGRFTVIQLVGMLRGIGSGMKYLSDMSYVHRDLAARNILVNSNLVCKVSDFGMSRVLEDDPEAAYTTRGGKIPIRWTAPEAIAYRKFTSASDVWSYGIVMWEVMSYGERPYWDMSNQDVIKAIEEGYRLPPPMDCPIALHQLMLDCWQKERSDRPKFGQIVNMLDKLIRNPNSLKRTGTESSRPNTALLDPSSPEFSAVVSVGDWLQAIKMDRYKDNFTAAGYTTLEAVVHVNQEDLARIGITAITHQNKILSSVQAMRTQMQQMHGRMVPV

[9] = target: Ephrin type-A receptor 5 (Homo sapiens) (UniProt P54756); assay: Inhibition of human EPHA5 at 0.5 uM relative to control
[10] = target: Ephrin type-A receptor 7 (Homo sapiens) (UniProt Q15375); assay: Inhibition of human EPHA7 at 0.5 uM relative to control
[11] = target: Ephrin type-A receptor 8 (Homo sapiens) (UniProt P29322); assay: Inhibition of human EPHA8 at 0.5 uM relative to control
[12] = target: Vascular endothelial growth factor receptor 1 (Homo sapiens) (UniProt P17948); assay: Inhibition of human Flt1 at 0.5 uM relative to control
Chain of Vascular endothelial growth factor receptor 1 (Homo sapiens) (P17948 whole entry): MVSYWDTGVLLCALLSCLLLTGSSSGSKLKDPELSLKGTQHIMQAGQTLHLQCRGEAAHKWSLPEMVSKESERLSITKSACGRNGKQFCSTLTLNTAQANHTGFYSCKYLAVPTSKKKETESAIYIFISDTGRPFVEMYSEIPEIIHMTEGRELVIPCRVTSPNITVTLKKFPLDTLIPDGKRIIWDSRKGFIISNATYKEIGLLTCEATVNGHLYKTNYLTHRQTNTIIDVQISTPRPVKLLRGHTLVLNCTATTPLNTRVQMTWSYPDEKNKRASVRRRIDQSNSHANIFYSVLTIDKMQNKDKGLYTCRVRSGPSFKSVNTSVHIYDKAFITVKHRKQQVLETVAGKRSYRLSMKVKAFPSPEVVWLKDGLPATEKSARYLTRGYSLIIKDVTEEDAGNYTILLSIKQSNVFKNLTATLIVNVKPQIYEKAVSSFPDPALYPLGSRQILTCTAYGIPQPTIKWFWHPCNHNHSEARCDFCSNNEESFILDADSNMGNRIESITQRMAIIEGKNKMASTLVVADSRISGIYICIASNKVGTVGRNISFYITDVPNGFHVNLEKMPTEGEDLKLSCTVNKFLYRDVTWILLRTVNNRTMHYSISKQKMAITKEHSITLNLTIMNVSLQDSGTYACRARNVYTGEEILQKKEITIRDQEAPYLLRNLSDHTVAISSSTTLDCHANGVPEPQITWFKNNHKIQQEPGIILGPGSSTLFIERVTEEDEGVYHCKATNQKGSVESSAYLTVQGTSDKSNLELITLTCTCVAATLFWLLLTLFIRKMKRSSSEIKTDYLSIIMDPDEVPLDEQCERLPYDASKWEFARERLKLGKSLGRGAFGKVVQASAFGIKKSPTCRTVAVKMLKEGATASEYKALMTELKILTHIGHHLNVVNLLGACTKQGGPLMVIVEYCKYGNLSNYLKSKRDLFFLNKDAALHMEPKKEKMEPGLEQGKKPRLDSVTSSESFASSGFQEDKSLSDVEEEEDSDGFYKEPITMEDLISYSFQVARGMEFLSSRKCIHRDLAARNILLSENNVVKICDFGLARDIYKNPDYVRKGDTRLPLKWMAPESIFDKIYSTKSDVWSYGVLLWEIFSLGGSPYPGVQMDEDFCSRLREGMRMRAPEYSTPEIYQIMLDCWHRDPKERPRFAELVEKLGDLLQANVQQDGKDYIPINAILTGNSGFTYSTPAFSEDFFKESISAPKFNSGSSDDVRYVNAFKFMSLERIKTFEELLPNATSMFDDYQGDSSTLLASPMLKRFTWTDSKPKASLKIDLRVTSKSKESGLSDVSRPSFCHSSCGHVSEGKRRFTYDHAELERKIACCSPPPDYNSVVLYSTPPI

[13] = target: Receptor-type tyrosine-protein kinase FLT3 (Homo sapiens) (UniProt P36888); assay: Inhibition of human Flt3 at 0.5 uM relative to control
[14] = target: Vascular endothelial growth factor receptor 3 (Homo sapiens) (UniProt P35916); assay: Inhibition of human Flt4 at 0.5 uM relative to control
Homo sapiens [15] = species on record: Homo sapiens; assay: Inhibition of human PDGFR at 0.5 uM relative to control
[16] = target: Mitogen-activated protein kinase kinase kinase kinase 5 (Homo sapiens) (UniProt Q9Y4K4); assay: Inhibition of human KHS at 0.5 uM relative to control
Chain of Mitogen-activated protein kinase kinase kinase kinase 5 (Homo sapiens) (Q9Y4K4 whole entry, looked up): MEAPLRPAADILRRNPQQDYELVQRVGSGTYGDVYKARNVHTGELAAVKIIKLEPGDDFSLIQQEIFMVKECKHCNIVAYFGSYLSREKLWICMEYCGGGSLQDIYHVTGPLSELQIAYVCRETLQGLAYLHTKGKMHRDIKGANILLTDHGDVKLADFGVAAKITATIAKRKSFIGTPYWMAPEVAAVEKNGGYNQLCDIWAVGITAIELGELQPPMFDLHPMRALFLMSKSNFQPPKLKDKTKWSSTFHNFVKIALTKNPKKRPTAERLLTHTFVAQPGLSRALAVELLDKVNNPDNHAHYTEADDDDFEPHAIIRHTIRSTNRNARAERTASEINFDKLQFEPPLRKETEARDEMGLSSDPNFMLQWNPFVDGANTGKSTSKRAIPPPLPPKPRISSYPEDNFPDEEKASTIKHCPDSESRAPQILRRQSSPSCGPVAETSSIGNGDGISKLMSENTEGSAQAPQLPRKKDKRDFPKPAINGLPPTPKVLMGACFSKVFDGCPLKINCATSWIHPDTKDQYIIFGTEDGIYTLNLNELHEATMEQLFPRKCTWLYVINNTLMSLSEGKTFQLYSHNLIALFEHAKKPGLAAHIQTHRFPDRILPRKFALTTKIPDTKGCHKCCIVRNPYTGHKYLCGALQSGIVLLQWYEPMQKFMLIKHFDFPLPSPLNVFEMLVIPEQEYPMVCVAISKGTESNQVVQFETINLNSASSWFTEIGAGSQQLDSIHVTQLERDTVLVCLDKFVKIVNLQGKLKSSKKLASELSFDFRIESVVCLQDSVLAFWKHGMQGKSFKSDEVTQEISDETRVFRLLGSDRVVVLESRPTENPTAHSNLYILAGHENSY

[17] = target: TRAF2 and NCK-interacting protein kinase (Homo sapiens) (UniProt Q9UKE5); assay: Inhibition of human TNIK at 0.5 uM relative to control
[18] = target: Tyrosine-protein kinase HCK (Homo sapiens) (UniProt P08631); assay: Inhibition of human HCK at 0.5 uM relative to control
Chain of Tyrosine-protein kinase HCK (Homo sapiens) (P08631 2-526 limits assumed): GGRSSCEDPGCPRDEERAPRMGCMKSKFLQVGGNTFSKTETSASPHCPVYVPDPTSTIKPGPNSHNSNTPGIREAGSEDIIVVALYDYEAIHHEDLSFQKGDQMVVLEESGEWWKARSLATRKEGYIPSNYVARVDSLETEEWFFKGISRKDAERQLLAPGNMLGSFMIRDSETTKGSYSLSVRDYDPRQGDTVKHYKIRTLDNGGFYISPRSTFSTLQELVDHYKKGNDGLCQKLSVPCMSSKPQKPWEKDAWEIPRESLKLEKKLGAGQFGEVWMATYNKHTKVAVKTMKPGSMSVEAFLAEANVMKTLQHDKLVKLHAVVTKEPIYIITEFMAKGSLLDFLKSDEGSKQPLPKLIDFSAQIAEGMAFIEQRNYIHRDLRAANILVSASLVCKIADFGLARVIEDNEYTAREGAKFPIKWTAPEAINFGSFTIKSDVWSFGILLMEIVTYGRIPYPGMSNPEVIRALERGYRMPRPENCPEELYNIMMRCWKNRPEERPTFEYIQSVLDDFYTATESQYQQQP

[19] = target: STE20-like serine/threonine-protein kinase (Homo sapiens) (UniProt Q9H2G2); assay: Inhibition of human SLK at 0.5 uM relative to control
[20] = target: T1, Vascular endothelial growth factor receptor 2 (Homo sapiens, UniProt P35968)
T1 sequence (P35968 whole entry): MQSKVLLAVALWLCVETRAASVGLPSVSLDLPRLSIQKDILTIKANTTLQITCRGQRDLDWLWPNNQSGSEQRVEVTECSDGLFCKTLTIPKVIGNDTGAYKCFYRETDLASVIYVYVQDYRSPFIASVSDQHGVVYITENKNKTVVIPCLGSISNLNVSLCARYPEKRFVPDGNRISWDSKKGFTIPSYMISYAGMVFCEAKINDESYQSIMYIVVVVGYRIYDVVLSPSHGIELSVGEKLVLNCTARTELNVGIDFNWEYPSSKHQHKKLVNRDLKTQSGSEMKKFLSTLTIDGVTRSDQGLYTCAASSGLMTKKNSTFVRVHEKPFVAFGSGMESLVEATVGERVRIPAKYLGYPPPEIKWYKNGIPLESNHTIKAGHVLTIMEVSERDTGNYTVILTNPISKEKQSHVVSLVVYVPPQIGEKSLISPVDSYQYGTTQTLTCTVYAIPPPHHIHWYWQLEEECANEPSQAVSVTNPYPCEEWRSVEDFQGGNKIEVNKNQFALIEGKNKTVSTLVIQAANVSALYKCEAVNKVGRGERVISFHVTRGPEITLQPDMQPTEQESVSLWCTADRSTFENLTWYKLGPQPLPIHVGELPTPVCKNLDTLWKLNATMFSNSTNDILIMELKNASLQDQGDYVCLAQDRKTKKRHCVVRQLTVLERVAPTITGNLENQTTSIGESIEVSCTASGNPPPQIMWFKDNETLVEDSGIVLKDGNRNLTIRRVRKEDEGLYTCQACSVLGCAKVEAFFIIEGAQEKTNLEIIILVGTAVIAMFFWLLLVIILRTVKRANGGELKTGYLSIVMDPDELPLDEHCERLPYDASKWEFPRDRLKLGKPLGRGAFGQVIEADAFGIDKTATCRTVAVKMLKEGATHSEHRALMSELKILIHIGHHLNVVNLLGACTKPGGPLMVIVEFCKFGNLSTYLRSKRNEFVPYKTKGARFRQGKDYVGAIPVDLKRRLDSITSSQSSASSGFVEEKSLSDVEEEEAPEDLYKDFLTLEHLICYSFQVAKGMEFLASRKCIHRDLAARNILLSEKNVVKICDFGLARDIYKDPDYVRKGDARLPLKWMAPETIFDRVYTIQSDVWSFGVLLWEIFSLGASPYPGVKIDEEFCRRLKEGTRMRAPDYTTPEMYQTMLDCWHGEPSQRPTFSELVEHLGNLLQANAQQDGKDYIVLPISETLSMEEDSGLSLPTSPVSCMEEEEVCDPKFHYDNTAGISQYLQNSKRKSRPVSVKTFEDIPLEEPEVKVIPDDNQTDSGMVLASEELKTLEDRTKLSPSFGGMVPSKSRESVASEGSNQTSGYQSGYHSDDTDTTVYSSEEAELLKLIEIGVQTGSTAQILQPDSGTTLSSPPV

[21] = target: T1, Vascular endothelial growth factor receptor 2; conditions: at 10 µM

Row | SMILES | inhibition of growth at 10 µM (HUVEC [1]) [%] | inhibition of growth at 10 µM (MDA-MB-435 [2]) [%] | pIC50 (HUVEC [3]) | inhibition of growth at 10 µM (A-431) [%] | also measured
1 | COc1cc2ncnc(Oc3ccc(NC(=O)Nc4cnn(C(C)C)c4)c4ccccc34)c2cc1OC | 93.6 | 27.7 | 6.20 | 49.9 | –
2 | COc1cc2ncnc(Oc3ccc(NC(=O)NC4CC4)c4ccccc34)c2cc1OC | 63.9 | 1.48 | – | 15.1 | –
3 | COc1cc2ncnc(Oc3ccc(NC(=O)Nc4ccc(Cl)c(C(F)(F)F)c4)c4ccccc34)c2cc1OC | 82.9 | 95.1 | 5.53 | 14.9 | pIC50 (MDA-MB-435 [4]): 5.42
4 | COc1cc2ncnc(Oc3ccc(NC(=O)Nc4ccc(Cl)c(C(F)(F)F)c4)c4cccnc34)c2cc1OC | 51.5 | 44.3 | – | 21 | –
5 | CCN(CC)CCNC(=O)c1c(C)[nH]c(/C=C2\C(=O)Nc3ccc(F)cc32)c1C | – | – | – | – | inhibition (Homo sapiens [5]): Active; inhibition [6]: Active; inhibition [7]: Active; inhibition [8]: Active; inhibition [9]: Active; inhibition [10]: Active; inhibition [11]: Active; inhibition [12]: Active; inhibition [13]: Active; inhibition [14]: Active; inhibition (Homo sapiens [15]): Active; inhibition [16]: Active; inhibition [17]: Active; inhibition [18]: Active; inhibition [19]: Active
6 | CNC(=O)c1cc(Oc2ccc(NC(=O)Nc3ccc(Cl)c(C(F)(F)F)c3)cc2)ccn1 [SORAFENIB] | 84.7 | 91.9 | 5.83 | 68.9 | pIC50 (MDA-MB-435 [4]): 5.68
7 | COc1cc2ncnc(Oc3ccc(NC(=O)Nc4cc(C)on4)c4ccccc34)c2cc1OC | 61.9 | 0.23 | – | -1.52 | –
8 | COc1cc2ncnc(Oc3ccc(NS(=O)(=O)c4ccccc4)c4ccccc34)c2cc1OC | – | – | – | – | pIC50 [20]: < 5.00; inhibition [21]: 44.3%
9 | COc1cc2ncnc(Oc3ccc(NC(=O)Nc4cccc(C(F)(F)F)c4)c4ccccc34)c2cc1OC | 66.8 | 24.5 | – | -4.51 | pIC50 [20]: 7.54; inhibition [21]: 99%
